Screening data from PubChem BioAssay.
C8 TRAIL sens: sensitizes caspase-8 expressing cells to TRAIL. NB7+C8 cells + TRAIL, ATPlite viability luminescence. inhibition (viability loss, TRAIL sensitization), % at 10 µM. 360,000 tested, 1% active. AID 624354;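 active = compounds causing at least 50% loss of cell viability in the single-dose screen, relative to plate controls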
FLuc act counter: firefly luciferase counter-screen for stimulation assays | activation factor at 10 µM | ATPlite luciferase biochemical, luminescence, 10 min; 0 = ATP-free wells, 1 = DMSO control | P08659 | AID 1027 | 200,000 tested, under 10 active;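 active = luciferase activation factor, scaled between plate controls, of at least 2 with compound at 10 µM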
Target sequence (P08659 whole entry, looked up): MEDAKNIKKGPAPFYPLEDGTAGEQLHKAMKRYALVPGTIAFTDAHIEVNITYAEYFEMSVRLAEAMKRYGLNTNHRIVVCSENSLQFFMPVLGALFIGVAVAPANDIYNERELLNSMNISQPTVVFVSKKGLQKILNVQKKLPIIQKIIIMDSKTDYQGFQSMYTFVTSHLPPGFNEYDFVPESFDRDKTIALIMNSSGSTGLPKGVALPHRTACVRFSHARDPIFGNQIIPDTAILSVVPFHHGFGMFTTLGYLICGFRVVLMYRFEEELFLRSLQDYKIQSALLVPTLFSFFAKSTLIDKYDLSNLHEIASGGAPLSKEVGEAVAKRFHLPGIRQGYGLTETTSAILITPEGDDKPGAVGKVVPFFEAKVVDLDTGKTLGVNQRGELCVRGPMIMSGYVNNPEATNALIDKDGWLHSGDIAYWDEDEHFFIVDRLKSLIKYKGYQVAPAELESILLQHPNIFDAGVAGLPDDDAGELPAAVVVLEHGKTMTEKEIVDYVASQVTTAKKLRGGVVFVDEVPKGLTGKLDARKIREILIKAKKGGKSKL
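Assay system: Luciferase/luciferin detection reagent, cell-free biochemical luciferase assay / Read-out: luciferase activation / Benchmarks: No-ATP low control, compound-free enzyme-plus-ATP high control / Medium: PBS buffer for ATP / Detection: luminescence measurement of luciferase light output / Schedule: 10 min at ambient temperature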
FLuc inhib CS: Photinus pyralis luciferase inhibition counter-screen; P08659; 200,000 tested, 1.5% active; inhibition, % at 10 µM; ATPLite firefly luciferase biochemical luminescence, 10 min;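 active = inhibition above about 50% when tested at 10 µM, limit read from the data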
PPC-1+TRAIL kill: PPC-1 cancer cell killing with TRAIL present | PPC-1 cells + TRAIL, ATPLite viability luminescence | cell killing (% activity), % at 4 µM or 5 µM | 220,000 tested, 0.41% active | AID 1443;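 active = cell killing above 50% in the first pass at 4 µM, then a duplicate retest at 5 µM averaging 50% or more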;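 note: plate controls were cells with TRAIL plus DMSO for no effect and medium-only wells lacking cells for full effect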
* marks the source's active call; other numbers are inactive results; nt = no result given; ! = not confirmed by another sample. In the library only some 1.5% were active in any assay of this set; here they are far more common.

SMILES	C8 TRAIL sens	FLuc act counter	FLuc inhib CS	PPC-1+TRAIL kill
COC(=O)C1C(=O)c2c([nH]c(C(=O)OC3CCCCC3)c2C)CC1C (stereo unspecified)	30	0.7	25	38
O=C(Nc1ccccc1NC(=O)c1c(F)c(F)c(F)c(F)c1F)c1c(F)c(F)c(F)c(F)c1F	82*	1.1	-7	-16
COc1ccc(CN2CCNC(=O)C2CC(=O)N(C)C2CCCCC2)cc1OC (stereo unspecified)	-12	nt	nt	nt
CC(=O)Nc1ccc(NC2=C(Cl)C(=O)c3ccccc3C2=O)cc1	nt	0.9	5	16
O=C(C(=O)c1cccnc1)c1cccnc1	-3	nt	nt	16
O=C(N=C1SC2CS(=O)(=O)CC2N1CCc1ccccc1)C1CCCCC1 (stereo unspecified)	-31	nt	nt	nt
Cc1ccc(-c2ccc(OCC(=O)N3CCOCC3)cc2)cc1	-2	0.8	19	26
Cc1cc(C(F)(F)F)nc(-n2cc(-c3cccc(N)c3)nn2)n1	-23	1.1	-6	18
O=c1c2cc(-c3ccccc3)sc2nc2n1CCC2	nt	0.3	68*	45
O=C(COc1ccc(/C=N/NC(=O)c2cc3ccccc3o2)cc1Br)Nc1ccccc1	59*	1	-2	33
Cc1cc(C(=O)NCc2csc(-c3ccccc3)n2)no1	2	nt	nt	nt
COc1ccccc1N1CCN(c2ccc3ccccc3n2)CC1	48*	nt	nt	nt
COc1cccc(C(NC(C)=O)c2nc(-c3cccc(C(=O)O)c3)cs2)c1 (stereo unspecified)	5	nt	nt	nt
O=C(N/N=C/c1c(O)ccc2ccccc12)c1[nH]ncc1Br	22	0.9	7	41
O=C(Nc1ccccc1C(=O)N/N=C/c1ccco1)c1ccc(Cl)cc1	47	0.1	85*	9
O=C1CCCCC(=O)[C@H](OC(=O)c2ccccc2)C[C@H](c2ccccc2)O1	67*	nt	nt	nt
CC(=O)Nc1cccc(NC(=O)c2cc3ccccc3o2)c1	41	0.4	64*	48
C#Cc1ccc(NC(=O)C2(C)CCN2C(=O)C2(c3ccccc3)CCCC2)cc1 (stereo unspecified)	86*	nt	nt	nt
C/C(=N\NC(=O)c1ccc(NS(=O)(=O)c2cccs2)cc1)c1cccs1	0	1.1	-7	1
COc1cc(/C=N/O)ccc1OCc1ccc(C(=O)O)cc1	71*	0.1	88*	45
COc1cccc(NC(=O)Nc2nc(-c3ccc(OC)c(OC)c3)cs2)c1	97*	nt	nt	nt
COC(=O)c1sc(NC(=S)NC(=O)c2ccccc2C)nc1C	51*	0.5	45	2
O=S1(=O)CC(N2CCN(Cc3ccccc3F)CC2)CN1Cc1cn(Cc2cccc(Cl)c2)nn1 (stereo unspecified)	-22	nt	nt	nt
COc1ccc(C(=O)/C=C/Nc2cc(C)ccn2)cc1	61*	nt	nt	35
O=C(Nc1nccs1)c1ccc(-c2ccc([N+](=O)[O-])cc2)o1	23	0.8	21	28
SMILES	C8 TRAIL sens	FLuc act counter	FLuc inhib CS	PPC-1+TRAIL kill
C#CCn1c(=NC(=O)c2ccc(S(=O)(=O)N3CCc4ccccc4C3)cc2)sc2cc(S(N)(=O)=O)ccc21	23	1	-4	61*
O=C(NCCc1ccccn1)c1cc2ccccc2o1	-5	nt	nt	nt
COC(=O)CC(NC(=O)c1ccc(C)cc1)c1ccccc1 (stereo unspecified)	3	0.3	65*	9
Cc1csc(=O)n1CC(=O)Nc1ccc(C(C)C)cc1	3	nt	nt	nt
Cc1cc(C)c(C#N)c(SCc2nnc(-c3ccccc3)o2)n1	69*	1	-1	72*
COc1ccc(NC(=O)O/N=C/c2ccc(Br)cc2)cc1	7	nt	nt	nt
C/C(=N\NC(=O)c1cc(Br)ccc1O)c1cccs1	21	0.4	65*	26
COc1ccc(-c2ccc3c(c2)S(=O)(=O)c2cccc(C(=O)N4CCN(c5ccc(Cl)cn5)CC4)c2C3=O)cc1OC	13	nt	nt	nt
CCn1nc(C(=O)NCCc2ccc(S(N)(=O)=O)cc2)c2ccccc2c1=O	47*	1.1	-7	-2
O=C(NCC1CCCCC1)c1ccc2nc([C@@H]3O[C@H](CO)[C@H](O)[C@H](O)[C@H]3O)[nH]c2c1	-2	nt	nt	nt
COCCOCCn1c(/C=C/c2ccccc2)nc2ccccc21	53*	0.2	84*	48
COC(=O)c1ccc(C2NCCc3cc(OC)c(OC)cc32)cc1 (stereo unspecified)	0	nt	nt	nt
CCCCC(CC)CN1C(=O)/C(=C/c2ccncc2)SC1=S (stereo unspecified)	86*	1	0	3
COC(=O)c1cc(S(=O)(=O)NC2CCCCC2)cn1C	2	nt	nt	nt
CCOC(=O)/C(=C\c1ccc(OC(F)F)cc1)C1=Nn2c(nnc2-c2ccc(Cl)cc2)SC1	94*	1	-2	29
Cc1ccnc(N/N=C/c2ccccc2)n1	17	0.5	51*	-3
Cc1cc(C(=O)N/N=C/c2ccc3c(c2)OCO3)c(C)o1	32	0.4	64*	34
Nc1ccc(-c2cnc3ccccc3n2)cc1	-6	nt	nt	nt
Cc1ccc(S(=O)(=O)c2ccc([N+](=O)[O-])o2)cc1	92*	nt	nt	nt
O=[N+]([O-])c1ccc(S(=O)Cc2ccccc2)c([N+](=O)[O-])c1 (stereo unspecified)	66*	nt	nt	nt
Cc1cn([C@H]2C[C@H](O)[C@@H](CNCc3ccc(Oc4cc(-n5cccn5)ncn4)cc3)O2)c(=O)[nH]c1=O	8	nt	nt	nt
CCC(C)(C)NC(=S)Nc1ccc(-c2nc3ccc(C)cc3s2)cc1	44	0.7	32	33
COc1ccc(NC(=O)CN2CCN(C(C)=O)CC2)cc1S(=O)(=O)N1CCOCC1	-2	nt	nt	nt
CCc1ccc(/C=C2\SC(=S)N(CCCC(=O)Nc3ccccn3)C2=O)cc1	63*	1	1	7
O=C(O)/C=C/C(=O)Nc1ccc(Oc2ncnc3cc(Cl)ccc23)nc1	nt	nt	nt	2
O=C(CN1CC(c2ccccc2)CC1=O)N/N=C/c1cc(Br)ccc1O (stereo unspecified)	52*	1	-4	34
O=C(COC(=O)c1cc(Br)ccc1O)NNC(=O)c1cccs1	-14	nt	nt	nt
